In ChEMBL document CHEMBL1123290, “Synthesis, antimalarial activity, and quantitative structure-activity relationships of tebuquine and a series of related 5-[(7-chloro-4-quinolinyl)amino]-3-[(alkylamino)methyl] [1,1'-biphenyl]-2-ols and N omega-oxides” (1986):

Assays:
Assay type in all cases: functional
Plasmodium berghei [1] = experiment: Change in mean survival time for control (average 6.2 days) versus treated mice (Mus musculus) 72 hrs after 640 mg/kg subcutaneous dose
Mus musculus [2] = experiment: Antimalarial activity of compound administered as a single subcutaneous dose of 160mg/kg, 72-h postinfection measured as number of mice (Mus musculus) surviving at 60 days postinfection
In short: (§1)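 Mice were infected with a normal drug-sensitive Plasmodium berghei strain. At 72 h postinfection each received one subcutaneous dose of compound dissolved or suspended in peanut oil, in five-mouse groups per dose. The read-out was the number of mice alive at 60 days postinfection, which were scored as cured.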

Mus musculus [3] = experiment: Antimalarial activity, administered as a single subcutaneous dose of 640 mg/kg, 72 hrs post infection measured as number of mice (Mus musculus) surviving at 60 days post infection; in short: as §1
Plasmodium berghei [4] = experiment: Difference in mean survival time in mice (Mus musculus) (control = 6.2 days) after single 40mg/kg subcutaneous dose 72hr post infection
Plasmodium berghei [5] = experiment: Change in mean survival time for control (average 6.2 days) versus treated mice (Mus musculus) 72 hrs after […] subcutaneous dose
Plasmodium berghei [6] = experiment: Change in mean survival time for control (average 6.2 days) versus treated mice (Mus musculus) 72 hrs after 5 mg/kg subcutaneous dose
Plasmodium berghei [7] = experiment: Change in mean survival time for control (average of 6.2 days) versus treated mice (Mus musculus) 72 hrs after 80 mg/kg subcutaneous dose
Plasmodium berghei [8] = experiment: Change in mean survival time for control (average 6.2 days) versus treated mice (Mus musculus) 72 hrs after 160 mg/kg subcutaneous dose
Plasmodium berghei [9] = experiment: (§2) Change in mean survival time for control (average 6.2 days) versus treated mice (Mus musculus) 72 hrs after […] subcutaneous dose
Mus musculus [10] = experiment: Antimalarial activity of compound administered as a single subcutaneous dose of 20 mg/kg, 72 hrs post infection measured as number of mice (Mus musculus) surviving at 60 days post infection; in short: as §1
Mus musculus [11] = experiment: Antimalarial activity of compound administered as a single subcutaneous dose of 40 mg/kg, 72-h postinfection measured as number of mice (Mus musculus) surviving at 60 days postinfection; in short: as §1
Plasmodium berghei [12] = experiment: Change in mean survival time for control (average 6.2 days) versus treated mice (Mus musculus) 72 hrs after 20 mg/kg subcutaneous dose
Mus musculus [13] = experiment: Antimalarial activity of compound administered as a single subcutaneous dose of 320 mg/kg, 72 hrs post infection measured as number of mice (Mus musculus) surviving at 60 days post infection; in short: as §1
Mus musculus [14] = experiment: Antimalarial activity of compound administered as a single subcutaneous dose of 80mg/kg, 72-h postinfection measured as number of mice (Mus musculus) surviving at 60 days postinfection; in short: as §1
Plasmodium berghei [15] = experiment: Change in mean survival time for control (average 6.2 days) versus treated mice (Mus musculus) 72 hrs after 320 mg/kg subcutaneous dose
Plasmodium berghei [16] = experiment: Change in mean survival time for control (average 6.2 days) versus treated mice (Mus musculus) 72 hrs after 10 mg/kg subcutaneous dose
Mus musculus [17] = experiment: Compound was evaluated for parenteral antimalarial activity against Plasmodium berghei in mice (Mus musculus) after single dose (mg/kg subcutaneously) 40
Plasmodium berghei [18] = experiment: Antimalarial activity as 60-day survivors in infected mice (Mus musculus) after single 320mg/kg subcutaneous dose 72 hr post infection; in short: as §1
Mus musculus [19] = experiment: Compound was evaluated for parenteral antimalarial activity against Plasmodium berghei in mice (Mus musculus) after single dose (80 mg/kg subcutaneously)
Plasmodium berghei [20] = experiment: Antimalarial activity as 60-day survivors in Plasmodium berghei infected mice (Mus musculus) after single 160mg/kg subcutaneous dose 72 hr post infection; in short: as §1
Mus musculus [21] = experiment: Compound was evaluated for parenteral antimalarial activity against Plasmodium berghei in mice (Mus musculus) after single dose (mg/kg subcutaneously) 20
Plasmodium berghei [22] = experiment: Antimalarial activity as 60-day survivors in infected mice (Mus musculus) after single 20 mg/kg subcutaneous dose 72hr post infection; in short: as §1
Mus musculus [23] = experiment: Delta MST, difference in mean survival time of the control mice (an average of 6.2 days) from the mean survival time of the treated mice after a single sc dose of 160 mg/kg, 72-h postinfection; conditions: route subcutaneous
Plasmodium berghei [24] = experiment: Antimalarial activity in primary screen
Mus musculus [25] = experiment: Antimalarial activity, administered as a single subcutaneous dose of 80 mg/kg, 72 hrs post infection measured as number of mice (Mus musculus) surviving at 60 days post infection; in short: as §1
Mus musculus [26] = experiment: Antimalarial activity, administered as a single subcutaneous dose of 40 mg/kg, 72 hrs post infection measured as number of mice (Mus musculus) surviving at 60 days post infection; in short: as §1
Mus musculus [27] = experiment: Delta MST, difference in mean survival time of the control mice (an average of 6.2 days) from the mean survival time of the treated mice after a single sc dose of 1.25 mg/kg, 72-h postinfection; conditions: route subcutaneous
Mus musculus [28] = experiment: Antimalarial activity of compound administered as a single subcutaneous dose of 10mg/kg, 72 hrs post infection measured as number of mice (Mus musculus) surviving at 60 days post infection; in short: as §1
Mus musculus [29] = experiment: Compound was evaluated for parenteral antimalarial activity against Plasmodium berghei in mice (Mus musculus) after single dose (40 mg/kg subcutaneous); no of mice (Mus musculus) surviving at 60 days post infection, 3 cured; in short: as §1
Plasmodium berghei [30] = experiment: Change in mean survival time for control (average 6.2 days) versus treated mice (Mus musculus) after 160 mg/kg subcutaneous dose
Plasmodium berghei [31] = experiment: as §2; remark: listed apart in the source
Plasmodium berghei [32] = experiment: Change in mean survival time of Plasmodium berghei infected mice (Mus musculus) after 5 mg/kg subcutaneous dose
Plasmodium berghei [33] = experiment: Change in mean survival time for control (average 6.2 days) versus treated mice (Mus musculus) after 20 mg/kg subcutaneous dose
Plasmodium berghei [34] = experiment: Change in mean survival time in control (average 6.2 days) versus treated mice (Mus musculus) after 80 mg/kg subcutaneous dose
Plasmodium berghei [35] = experiment: Change in mean survival time for control (average 6.2 days) versus treated mice (Mus musculus) after 320 mg/kg subcutaneous dose
Plasmodium berghei [36] = experiment: Difference in mean survival time of Plasmodium berghei infected mice (Mus musculus) after 10 mg/kg subcutaneous dose
Mus musculus [37] = experiment: Compound was evaluated for parenteral antimalarial activity against Plasmodium berghei in mice (Mus musculus) after single dose (1.25 mg/kg subcutaneously)
Plasmodium berghei [38] = experiment: Change in mean survival time of Plasmodium berghei infected mice (Mus musculus) on 1.25 mg/kg subcutaneous dose
Plasmodium berghei [39] = experiment: Change in mean survival time of Plasmodium berghei infected mice (Mus musculus) after […] subcutaneous dose
Plasmodium berghei [40] = experiment: Change in mean survival time for control (average 6.2 days) versus treated mice (Mus musculus) after 40 mg/kg subcutaneous dose

| Structure (SMILES) | Delta MST (Plasmodium berghei [1]) | No. of mice cured (Mus musculus [3]) | Delta MST (Plasmodium berghei [4]) | Delta MST (Plasmodium berghei [5]) | Delta MST (Plasmodium berghei [6]) | Delta MST (Plasmodium berghei [7]) | Delta MST (Plasmodium berghei [8]) | Delta MST (Plasmodium berghei [9]) | Delta MST (Plasmodium berghei [12]) | Delta MST (Plasmodium berghei [15]) | Delta MST (Plasmodium berghei [16]) | No. of mice cured (Plasmodium berghei [18]) | No. of mice cured (Plasmodium berghei [20]) | ED30 (Plasmodium berghei [24]) | No. of mice cured (Mus musculus [25]) | other results |
| --- | --- | --- | --- | --- | --- | --- | --- | --- | --- | --- | --- | --- | --- | --- | --- | --- |
| CC(C)(C)NCc1cc(Nc2ccnc3cc(Cl)ccc23)cc(-c2ccccc2)c1O | 13 days | 1 | 20.2 days | 5.3 days | 13.7 days | 27.3 days | 12.8 days | 0.3 days | 14.8 days | 12.3 days | 29.5 days | – | – | – | – | No. of mice cured (Mus musculus [2]): 1; No. of mice cured (Mus musculus [10]): 1; No. of mice cured (Mus musculus [11]): 2; No. of mice cured (Mus musculus [13]): 1; No. of mice cured (Mus musculus [14]): 1 |
| CCN(CC)Cc1cc(Nc2cc[n+]([O-])c3cc(Cl)ccc23)cc(CN(CC)CC)c1O | – | 3 | – | – | – | – | – | – | – | – | – | 3 | 1 | – | – | Delta MST (Mus musculus [17]): 6.9 days; Delta MST (Mus musculus [19]): 8.5 days; Delta MST (Mus musculus [21]): 3.9 days |
| CCN(CC)Cc1cc(Nc2ccnc3cc(Cl)ccc23)cc(-c2cccc(Cl)c2)c1O | 21.9 days | 4 | 29.4 days | 1.3 days | 3.9 days | – | – | 0.3 days | 22.4 days | – | 15.5 days | 5 | 4 | 17.3 mg/kg | 2 | No. of mice cured (Plasmodium berghei [22]): 1; Delta MST (Mus musculus [23]): 31.9 days; No. of mice cured (Mus musculus [26]): 3 |
| Oc1c(CNC2CCCCC2)cc(Nc2ccnc3cc(Cl)ccc23)cc1-c1ccc(Cl)cc1 | 17.6 days | 4 | 17.9 days | 0.5 days | 1.5 days | 23.6 days | 20.6 days | – | 12.9 days | -0.4 days | 4.1 days | 4 | 4 | – | 3 | Delta MST (Mus musculus [27]): 0.7 days |
| CCN(CC)Cc1cc(Nc2ccnc3cc(Cl)ccc23)cc(-c2cccc(C(F)(F)F)c2)c1O | 17.9 days | 3 | 31.4 days | 9.7 days | 13.5 days | 28.2 days | 21.9 days | 0.5 days | 23.7 days | 21.9 days | 15.2 days | 3 | 4 | 16.3 mg/kg | 2 | No. of mice cured (Mus musculus [28]): 1; No. of mice cured (Mus musculus [29]): 3 |
| CC(C)CNCc1cc(Nc2ccnc3cc(Cl)ccc23)cc(-c2ccc(Cl)cc2)c1O | 13.4 days | – | – | 2 days | 5.2 days | – | 4.9 days | 0.8 days | 19.6 days | 11.3 days | 14.8 days | – | – | – | – | No. of mice cured (Mus musculus [2]): 2; No. of mice cured (Mus musculus [10]): 2; No. of mice cured (Mus musculus [11]): 5; No. of mice cured (Mus musculus [13]): 2; No. of mice cured (Mus musculus [14]): 5 |
| CCN(CC)Cc1cc(Nc2cc[n+]([O-])c3cc(Cl)ccc23)cc(-c2cccc(C(F)(F)F)c2)c1O | – | 4 | – | – | – | – | – | – | – | – | – | 1 | – | 113 mg/kg | – | Delta MST (Plasmodium berghei [30]): 21.1 days; Delta MST (Plasmodium berghei [31]): 27.9 days; Delta MST (Plasmodium berghei [32]): 0.3 days; Delta MST (Plasmodium berghei [33]): 5.9 days; Delta MST (Plasmodium berghei [34]): 11.7 days; Delta MST (Plasmodium berghei [35]): 24.9 days; Delta MST (Plasmodium berghei [36]): 1.1 days; Delta MST (Mus musculus [37]): 0.3; Delta MST (Plasmodium berghei [38]): 0.3 days; Delta MST (Plasmodium berghei [39]): -0.1 days; Delta MST (Plasmodium berghei [40]): 8.5 days |
